The structures appear in SMILES notation.

The nature of data set [1]: Metabolic stability in human liver microsomes assessed as half life at 2.5 uM measured upto 120 mins in presence of NADPH by LC-MS analysis. The following applies: microsomes, 2 h, 2.5 µM. The class given is ADME, Microsome. The method, boiled down:
(§1)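 2.5 μM compound at 37 °C in 50 mM potassium phosphate pH 7.4 with 3 mM MgCl2, 1 mM EDTA and an NADPH regenerating system. […] Sampled at 0–120 min in 20-min steps, acetonitrile quench, LC-MS of parent. T1/2 from one-phase exponential decay fit.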
Background: Liver microsomes are a subcellular fraction often used to study metabolism.

Data set [2] is described as follows: Drug metabolism in human liver microsomes assessed as psilocin formation at 2.5 uM after 120 mins by LC-MS analysis. The following applies: 2 h. The class given is ADME, Microsome. The method, boiled down:
(§2)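 2.5 μM compound in 50 mM potassium phosphate pH 7.4 with 3 mM MgCl2, 1 mM EDTA and an NADPH regenerating system. Incubated at 37 °C with human liver or intestinal S9 or microsomes (400 μg/mL protein) or 10% human AB serum. Acetonitrile quench, then LC-MS; psilocin concentration read at 120 min.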

Data set [3] is described as follows: Drug metabolism in human intestine S9 fraction assessed as psilocin formation at 2.5 uM after 120 mins by LC-MS analysis. The data set is classed as ADME, subcellular. Conditions: s9, 2 h. The procedure, abridged:
as §2

Data set [4] in a line: Drug metabolism in human serum assessed as psilocin formation at 2.5 uM after 120 mins by LC-MS analysis. The following applies: 2 h. The data set is classed as ADME, cell-free. The method, boiled down:
as §2

The nature of data set [5]: Drug metabolism in human liver S9 fraction assessed as psilocin formation at 2.5 uM after 120 mins by LC-MS analysis. The data set is classed as ADME, subcellular. The following applies: s9, 2 h. The method, boiled down: as §2
A short description of data set [6]: Metabolic stability in human serum assessed as half life at 2.5 uM measured upto 120 mins in presence of NADPH by LC-MS analysis. The data set is classed as ADME, cell-free. The following applies: 2 h. The procedure, abridged: as §1
Data set [7] can be described thus: Drug metabolism in human intestine microsomes assessed as psilocin formation at 2.5 uM after 120 mins by LC-MS analysis. The data set is classed as ADME, Microsome. The following applies: 2 h. The method, boiled down: as §2
The nature of data set [8]: Metabolic stability in human intestine S9 fraction assessed as half life at 2.5 uM measured upto 120 mins in presence of NADPH by LC-MS analysis. The class given is ADME, subcellular. Conditions: s9, 2 h. The procedure, abridged:
as §1

The nature of data set [9]: Metabolic stability in human liver S9 fraction assessed as half life at 2.5 uM measured upto 120 mins in presence of NADPH by LC-MS analysis. Conditions: s9, 2 h, 2.5 µM. The data set is classed as ADME, subcellular. The procedure, abridged:
as §1

Data set [10] in a line: Metabolic stability in human intestine microsomes assessed as half life at 2.5 uM measured upto 120 mins in presence of NADPH by LC-MS analysis. The data set is classed as ADME, Microsome. Conditions: 2 h. The procedure, abridged:
as §1

Data set [11] can be described thus: Drug metabolism in po dosed C57BL/6 mouse assessed as psilocin formation measured upto 24 hrs by LC-MS analysis. The data set is classed as ADME, organism-based. The following applies: in vivo, dose 1-10 mg/kg.
The nature of data set [12]: Drug metabolism in C57BL/6 mouse assessed as psilocin formation at 10 mg/kg, po measured after 8 hrs by LC-MS analysis. The data set is classed as ADME, organism-based. Conditions: in vivo.

In the case of `CC(C)[Si](C(C)C)(C(C)C)n1cc(CCN(C)C)c2c(OC(=O)Sc3ccccc3)cccc21`, the t1/2 in data set [1] was found to be 9 min; in [6] it was 32 min; in data set [8], 24 min; in data set [9], 7 min; in [10], 13 min. Further, the Drug metabolism is 0.206 µM in data set [2]; 0 µM in data set [3]; 0 µM in data set [4]; 0.133 µM in [5]; 0 µM in data set [7].
As to `CCC(=O)OCOc1cccc2c1c(CCN(C)C)cn2C(=O)CC`, the t1/2 in [1] amounted to 13 min; in data set [6], 0.8 min; in [8], 52 min; in data set [9] it was 16 min; in [10], 22 min. For the same compound, the Drug metabolism was 0.001 µM in [2]; 0 µM in data set [3]; 0 µM in data set [4]; 0 µM in data set [5]; 0 µM in data set [7].
On to `CC(C)[Si](C(C)C)(C(C)C)n1cc(CCN(C)C)c2c(OC(=O)OCC3CC3)cccc21`, for which the t1/2 in data set [1] stood at 31 min; in data set [6] it was 26 min; in data set [8], 24 min; in data set [9] it was 49 min; in data set [10], 24 min. Besides, the Drug metabolism in data set [2] was 0.186 µM; in data set [3] it was 0.018 µM; in [4], 0 µM; in data set [5] it was 0.072 µM; in data set [7] it was 0.096 µM.
For the compound `CN(C)CCc1c[nH]c2cccc(OC(=O)c3ccc(Br)cc3)c12`, the t1/2 in data set [1] was determined as 87 min; in data set [6], 19 min; in data set [8] it was 69 min; in data set [9], 39 min; in [10] it was 71 min. For the same compound, the Drug metabolism in [2] was 1.31 µM; in data set [3] it was 0 µM; in data set [11] it was “Dose-Dependent Effect”; in data set [4], 2.01 µM; in data set [5] it was 0.689 µM; in data set [12], “Metabolite_Notdetected”. Also, the Drug metabolism in data set [7] was 0.018 µM.
`CN(C)CCc1c[nH]c2cccc(OC(=O)OCC(Cl)(Cl)Cl)c12`: the t1/2 in data set [1] came out at 277 min; in data set [6], 182 min; in data set [8] it was 221 min; in data set [10] it was 150 min. Moreover, the Drug metabolism is 0.057 µM in [2]; 0 µM in data set [3]; 0 µM in data set [4]; 0.133 µM in data set [5]; 0 µM in data set [7].
Consider `CCC(=O)Oc1cccc2c1c(CCN(C)C)cn2[Si](C(C)C)(C(C)C)C(C)C`, for which the t1/2 in [1] is recorded as 2 min; in [6], 49 min; in data set [8], 2 min; in data set [9], 3 min; in [10], 2 min. In addition, the Drug metabolism in data set [2] was 0.244 µM; in [3] it was 0 µM; in data set [4] it was 0 µM; in data set [5] it was 0.204 µM; in data set [7], 0.053 µM.
With `CN(C)CCc1c[nH]c2cccc(O[Si](c3ccccc3)(c3ccccc3)C(C)(C)C)c12`, the values for the t1/2 in [1] and in data set [9] were 229 min and 391 min, respectively. The Drug metabolism in data set [2], in data set [3], in data set [4], in data set [5] and in [7] was 0 µM each time.
As for `CN(C)CCc1c[nH]c2cccc(OC(=O)c3cccc(C(=O)Oc4cccc5[nH]cc(CCN(C)C)c45)c3)c12`, the t1/2 in data set [1] is on record as 241 min; in data set [6], 101 min; in data set [8], 445 min; in data set [10], 621 min. Besides, the Drug metabolism in [2], in [3], in data set [4], in data set [5] and in data set [7] was 0 µM throughout.
As to `CC(C)[Si](Oc1cccc2[nH]cc(CCN(C)C)c12)(C(C)C)C(C)C`, the t1/2 in [1] amounted to 104 min; in data set [8], 57 min; in data set [9] it was 96 min; in [10] it was 27 min. The Drug metabolism is 0 µM in data set [2]; 0 µM in data set [3]; “Dose-Dependent Effect” in [11]; 0.142 µM in data set [4]; 0 µM in [5]; “Metabolite_Notdetected” in [12]. Also, in data set [7], the Drug metabolism was 0 µM.
As for `COCCOCCOCC(=O)Oc1cccc2[nH]cc(CCN(C)C)c12`, the t1/2 turned out to be 5 min in [1]; 0.8 min in [6]; 72 min in [8]; 16 min in data set [9]; 60 min in data set [10]. In addition, the Drug metabolism in [2] came to 0.494 µM; in data set [3], 0 µM; in [4], 0 µM; in data set [5] it was 0 µM; in data set [7], 0 µM.
Turning to `CC(C)[Si](C(C)C)(C(C)C)n1cc(CCN(C)C)c2c(OC(=O)c3ccc(Br)cc3)cccc21`, the t1/2 in [1] is recorded as 25 min; in [8], 16 min; in [9] it was 15 min; in data set [10] it was 11 min. For the same compound, the Drug metabolism in [2] was 1.659 µM; in data set [3], 0.195 µM; in data set [4], 0 µM; in data set [5] it was 0.656 µM; in data set [7], 0.887 µM.
With `CCOC(=O)[C@@H](C)NP(=O)(Oc1ccccc1)Oc1cccc2c1c(CCN(C)C)cn2[Si](C(C)C)(C(C)C)C(C)C` (stereo not given in full), the t1/2 in [1] amounted to 22 min; in data set [6] it was 145 min; in data set [8], 39 min; in [9], 26 min; in data set [10] it was 29 min. For the same compound, the Drug metabolism stood at 0.324 µM in data set [2]; 0.47 µM in data set [3]; 0 µM in data set [4]; 0.153 µM in data set [5]; 0 µM in data set [7].
Turning to `COC(=O)c1cccc(C(=O)Oc2cccc3[nH]cc(CCN(C)C)c23)c1`, the t1/2 in [1] came out at 22 min; in data set [6], 33 min; in data set [9] it was 33 min. Also, the Drug metabolism turned out to be 0.919 µM in [2]; 0.166 µM in [3]; 3.148 µM in data set [4]; 0.451 µM in data set [5]; 0.241 µM in [7].
Take `CN(C)CCc1c[nH]c2cccc(OP3(=O)OCC(C)(C)CO3)c12`: the Drug metabolism was found to be 0 µM in [2]; 0 µM in data set [3]; 0 µM in data set [4]; 0.011 µM in data set [5]; 0 µM in [7].
For `CN(C)CCc1c[nH]c2cccc(OP(=O)(Oc3ccccc3)Oc3ccccc3)c12`, the t1/2 is recorded as 43 min in data set [1], 52 min in data set [8], 96 min in data set [9] and 28 min in data set [10]. The Drug metabolism in [2] is 0 µM; in data set [3], 0 µM; in [11], “Dose-Dependent Effect”; in data set [4], 0.069 µM; in data set [5] it was 0.073 µM; in [12], “Metabolite_Notdetected”. The Drug metabolism in data set [7] was 0.076 µM.
Regarding `CC(C)[Si](C(C)C)(C(C)C)n1cc(CCN(C)C)c2c(OCc3ccc(F)cc3)cccc21`, the t1/2 in data set [1] was 27 min; in [8], 64 min; in data set [9], 60 min; in data set [10], 50 min. The Drug metabolism in [2], in data set [3], in [4], in data set [5] and in data set [7] was 0 µM throughout.
